Measurements: ChEMBL document CHEMBL2440057, “Rational drug design based synthesis of novel arylquinolines as anti-tuberculosis agents” (Bioorg Med Chem Lett, 2013)
Converted amounts (≈) assume the structure as drawn.

How the values were obtained:
[1] = tested on: Mycobacterium tuberculosis; assay: Antitubercular activity against Mycobacterium tuberculosis H37Rv assessed as parasite growth inhibition after 7 days by resazurin microtitre assay; assay type: functional; conditions: 168 h
In short: (§1)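 Mtb H37Rv was tested by resazurin microtitre assay (REMA) with twofold serial dilutions of compound. MIC was read visually as the lowest concentration preventing the dye's blue-to-pink colour change, since pink indicates growth.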

[2] = Cytotoxicity against African green monkey Vero C1008 cells after 72 hrs by MTT assay; assay type: cell-based; conditions: chlorocebus sabaeus
In short: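 Vero C1008 cells were tested in microtitre plates with an MTT viability read-out, and CC50 values were determined.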

[3] = Selectivity index, ratio of CC50 for African green monkey Vero C1008 cells to MIC for Mycobacterium tuberculosis H37Rv; assay type: functional
In short: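 Selectivity index is CC50 from the MTT assay on Vero C1008 cells over MIC against Mtb H37Rv from the twofold-dilution REMA plate method, where MIC was read visually by the blue-to-pink resazurin change.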

[4] = tested on: Mycobacterium tuberculosis; assay: Antitubercular activity against Mycobacterium tuberculosis H37Rv assessed as parasite growth inhibition; assay type: functional; in short: as §1

SMILES	MIC [1]	CC50 at 72 h [2]	Selectivity Index [3]	MIC [4]
CCN(CC)CC(O)CN(Cc1ccccc1)Cc1cc2ccccc2nc1OC (centres undefined)	40.6 µM (≈ 16.6 µg/mL)	613 µM	15.1	
CCN(CC)CC(O)CN(Cc1ccc(C)cc1)Cc1cc2ccccc2nc1OC (centres undefined)	19.3 µM (≈ 8.14 µg/mL)	1010 µM	52.21	
CCN(CC)CC(O)CN(Cc1ccc(OC)cc1)Cc1cc2ccccc2nc1OC (centres undefined)	79.1 µM (≈ 34.6 µg/mL)	727 µM	9.19	
CCN(CC)CC(O)CN(Cc1ccc(Cl)cc1)Cc1cc2ccccc2nc1OC (centres undefined)	10.1 µM (≈ 4.44 µg/mL)	808 µM	80.41	
COc1nc2ccccc2cc1CN(Cc1ccccc1)CC(O)CN1CCOCC1 (centres undefined)	97.1 µM (≈ 40.9 µg/mL)	553 µM	5.69	
COc1nc2ccccc2cc1CN(Cc1ccc(C)cc1)CC(O)CN1CCOCC1 (centres undefined)	21.9 µM (≈ 9.53 µg/mL)	884 µM	40.4	
COc1ccc(CN(Cc2cc3ccccc3nc2OC)CC(O)CN2CCOCC2)cc1 (centres undefined)	158 µM (≈ 71.5 µg/mL)	928 µM	5.86	
COc1nc2ccccc2cc1CN(Cc1ccc(Cl)cc1)CC(O)CN1CCOCC1 (centres undefined)	20.2 µM (≈ 9.21 µg/mL)	1060 µM	52.44	
COc1nc2ccccc2cc1CN(Cc1ccccc1)CC(O)CN1CCCC1 (centres undefined)	5.18 µM (≈ 2.1 µg/mL)	792 µM	152.86	
COc1nc2ccccc2cc1CN(Cc1ccc(C)cc1)CC(O)CN1CCCC1 (centres undefined)	9.68 µM (≈ 4.06 µg/mL)	1110 µM	115.02	
COc1ccc(CN(Cc2cc3ccccc3nc2OC)CC(O)CN2CCCC2)cc1 (centres undefined)	18.6 µM (≈ 8.12 µg/mL)	664 µM	35.59	
COc1nc2ccccc2cc1CN(Cc1ccc(Cl)cc1)CC(O)CN1CCCC1 (centres undefined)	5.59 µM (≈ 2.46 µg/mL)	898 µM	160.57	
COc1nc2ccc(Br)cc2cc1[C@@H](c1ccccc1)[C@@](O)(CCN(C)C)c1cccc2ccccc12 [BEDAQUILINE]				0.108 µM (≈ 0.06 µg/mL)
NNC(=O)c1ccncc1 [ISONIAZID]	15.3 µM (≈ 2.1 µg/mL)		96	
